From ChEMBL document CHEMBL3102848, “Carbamazepine derivatives with P2X4 receptor-blocking activity” (Bioorg Med Chem, 2014)

How the values were obtained:
Assay type in all cases: cell-based
[1] = molecular target: T1, P2X purinoceptor 4 (Homo sapiens) (UniProt Q99571); assay: Antagonist activity at human P2X4 receptor expressed in human 1321N1 cells assessed as inhibition of ATP-induced cytosolic calcium influx at 100 uM preincubated for 30 mins followed by ATP addition by Fluo-4 AM dye-based fluorescence assay
T1 sequence (whole entry): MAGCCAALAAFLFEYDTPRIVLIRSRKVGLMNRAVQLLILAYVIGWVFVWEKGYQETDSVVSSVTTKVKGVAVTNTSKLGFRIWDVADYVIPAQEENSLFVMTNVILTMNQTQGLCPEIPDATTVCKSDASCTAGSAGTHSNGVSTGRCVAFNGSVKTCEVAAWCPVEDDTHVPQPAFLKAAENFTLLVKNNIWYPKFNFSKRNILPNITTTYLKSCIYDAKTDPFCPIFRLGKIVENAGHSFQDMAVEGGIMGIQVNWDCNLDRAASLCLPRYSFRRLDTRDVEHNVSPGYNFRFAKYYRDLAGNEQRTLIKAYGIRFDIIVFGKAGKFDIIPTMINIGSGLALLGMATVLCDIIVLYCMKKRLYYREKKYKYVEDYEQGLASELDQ
Outline: (§1)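 Human P2X4 stably transfected into 1321N1 astrocytoma cells. Inhibition of ATP-induced calcium influx measured as in earlier work. Compounds were first screened at a single high concentration, chosen according to their solubility.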

P2X purinoceptor 4 = molecular target: T2, P2X purinoceptor 4 (Homo sapiens, UniProt Q99571); assay: Antagonist activity at human P2X4 receptor expressed in human 1321N1 cells assessed as inhibition of ATP-induced cytosolic calcium influx preincubated for 30 mins followed by ATP addition by Fluo-4 AM dye-based fluorescence assay; outline: as §1
T2 sequence (Q99571 whole entry): T1 sequence (whole entry)

[2] = molecular target: T1, P2X purinoceptor 4 (Homo sapiens); assay: Antagonist activity at human P2X4 receptor expressed in human 1321N1 cells assessed as inhibition of ATP-induced cytosolic calcium influx at 10 uM preincubated for 30 mins followed by ATP addition by Fluo-4 AM dye-based fluorescence assay; outline: as §1
[3] = molecular target: T1, P2X purinoceptor 4 (Homo sapiens); assay: Antagonist activity at human P2X4 receptor expressed in human 1321N1 cells assessed as inhibition of ATP-induced cytosolic calcium influx at 300 uM preincubated for 30 mins followed by ATP addition by Fluo-4 AM dye-based fluorescence assay; outline: as §1
[4] = molecular target: T1, P2X purinoceptor 4 (Homo sapiens); assay: Antagonist activity at human P2X4 receptor expressed in human 1321N1 cells assessed as inhibition of ATP-induced cytosolic calcium influx at 20 uM preincubated for 30 mins followed by ATP addition by Fluo-4 AM dye-based fluorescence assay; outline: as §1

Which results are given for `O=C(c1ccccc1)N1c2ccccc2C=Cc2ccccc21`?
inhibition [1]: 75%; IC50 (P2X purinoceptor 4): 23.3 µM

Which results are given for `CNC(=O)N1c2ccccc2C=Cc2ccccc21`?
inhibition [1]: 47%; IC50 (P2X purinoceptor 4): ≥ 100 µM

What does the source list for `NC(=O)N1c2ccccc2C=Cc2ccc(F)cc21`?
inhibition [1]: -2%; IC50 (P2X purinoceptor 4): > 100 µM

For `C1=Cc2ccccc2N(Cc2ccccc2)c2ccccc21`, which inhibition [1] is on record?
Its inhibition is 34%.

What about the IC50 (P2X purinoceptor 4) of the same compound?
The IC50 was greater than 100 µM.

How did the inhibition [1] turn out when `NC(=O)N1c2ccccc2CCc2ccccc21` was run?
The inhibition was 35%.

And the IC50 (P2X purinoceptor 4)?
Its IC50 is greater than 100 µM.

Which results are given for `COc1ccc(CCNC(=O)N2c3ccccc3C=Cc3ccccc32)cc1`?
inhibition [1]: 83%; IC50 (P2X purinoceptor 4): 27.4 µM

How did the IC50 (P2X purinoceptor 4) turn out when `O=C(N1CCC(O)CC1)N1c2ccccc2C=Cc2ccccc21` was run?
Its IC50 is greater than 100 µM.

With `COC1=Cc2ccccc2N(C(N)=O)c2ccccc21` as the compound, how does the inhibition [1] read?
The inhibition was 34%.

And the IC50 (P2X purinoceptor 4)?
The IC50 was greater than 100 µM.

Which inhibition [1] does the source give for `CCN(CC)C(=O)N1c2ccccc2C=Cc2ccncc21` here?
The inhibition was 52%.

And the IC50 (P2X purinoceptor 4)?
The IC50 was 100 µM.

Which results are given for `CCCCNC(=O)N1c2ccccc2C=Cc2ccccc21`?
inhibition [1]: 49%; IC50 (P2X purinoceptor 4): ≥ 100 µM

Which results are given for `CN(C)C(=O)N1c2ccccc2C=Cc2ccccc21`?
inhibition [1]: 49%; IC50 (P2X purinoceptor 4): ≥ 100 µM

Which results are given for `CN(C)CCN(C)C(=O)N1c2ccccc2C=Cc2ccccc21`?
inhibition [1]: 42%; IC50 (P2X purinoceptor 4): ≥ 100 µM

How did the inhibition [1] turn out when `CC(C)COC(=O)N1c2ccccc2C=Cc2ccccc21` was run?
The inhibition was 58%.

What about the IC50 (P2X purinoceptor 4) of the same compound?
The IC50 was 100 µM.

`CC(C)N(C(=O)c1cccc2c1Nc1ccccc1C=C2)C(C)C` was tested. Which inhibition [1] did it give?
Its inhibition is 74%.

And the IC50 (P2X purinoceptor 4)?
Its IC50 is 30.6 µM.

For `O=C(N1CCOCC1)N1c2ccccc2C=Cc2ccccc21`, which inhibition [1] is on record?
The inhibition was 50%.

And the IC50 (P2X purinoceptor 4)?
Its IC50 is no less than 100 µM.

What does the source list for `NC(=O)N1c2ccccc2CC(O)c2ccccc21` (racemic) [LICARBAZEPINE]?
inhibition [1]: 28%; IC50 (P2X purinoceptor 4): > 100 µM

How did the inhibition [2] turn out when `NC(=O)N1c2ccccc2C2OC2c2ccccc21` (stereo not given) [CARBAMAZEPINE EPOXIDE] was run?
The inhibition was 1%.

And the IC50 (P2X purinoceptor 4)?
Its IC50 is greater than 10 µM.

For `O=C(NCc1ccccc1)N1c2ccccc2C=Cc2ccccc21`, which inhibition [1] is on record?
The inhibition was 75%.

And the IC50 (P2X purinoceptor 4)?
The IC50 was 78.9 µM.

How did the inhibition [1] turn out when `NC(=O)N1c2ccccc2C=Cc2ccc(C(F)(F)F)cc21` was run?
Its inhibition is 72%.

What about the IC50 (P2X purinoceptor 4) of the same compound?
The IC50 was 54.6 µM.

With `O=C(Nc1ccncc1)N1c2ccccc2C=Cc2ccccc21` as the compound, how does the inhibition [1] read?
The inhibition was 30%.

What about the IC50 (P2X purinoceptor 4) of the same compound?
Its IC50 is greater than 100 µM.

`CCOC1Cc2ccccc2N(C(N)=O)c2ccccc21` (racemic) was tested. Which inhibition [1] did it give?
Its inhibition is 17%.

And the IC50 (P2X purinoceptor 4)?
The IC50 was greater than 100 µM.

How did the inhibition [2] turn out when `NC1CCC(NC(=O)N2c3ccccc3C=Cc3ccccc32)CC1` (stereo not given) was run?
The inhibition was 11%.

What about the IC50 (P2X purinoceptor 4) of the same compound?
Its IC50 is greater than 10 µM.

Which inhibition [2] does the source give for `O=C(OCc1ccccc1)N1c2ccccc2C=Cc2ccccc21` here?
The inhibition was 73%.

And the IC50 (P2X purinoceptor 4)?
Its IC50 is 6.02 µM.

Which results are given for `CNC1=Cc2ccccc2N(C(N)=O)c2ccccc21`?
inhibition [1]: 80%; IC50 (P2X purinoceptor 4): 36.9 µM

Which results are given for `CN(C)CCCNC(=O)N1c2ccccc2C=Cc2ccccc21`?
inhibition [1]: 54%; IC50 (P2X purinoceptor 4): 100 µM

`CC(C)NC(=O)N1c2ccccc2C=Cc2ccccc21` was tested. Which inhibition [1] did it give?
Its inhibition is 47%.

What about the IC50 (P2X purinoceptor 4) of the same compound?
Its IC50 is 19.2 µM.

How did the inhibition [1] turn out when `Cc1ccc2c(c1)N(C(N)=O)c1ccccc1C=C2` was run?
The inhibition was 21%.

And the IC50 (P2X purinoceptor 4)?
The IC50 was greater than 100 µM.

`CC(C)(C)NC(=O)N1c2ccccc2C=Cc2ccccc21` was tested. Which inhibition [1] did it give?
The inhibition was 92%.

And the IC50 (P2X purinoceptor 4)?
Its IC50 is 13.8 µM.

With `NC(=O)N1c2ccccc2C=C(N)c2ccccc21` as the compound, how does the inhibition [2] read?
The inhibition was 12%.

What about the IC50 (P2X purinoceptor 4) of the same compound?
Its IC50 is greater than 10 µM.

Which results are given for `CN(C)c1ccc2c(c1)N(C(N)=O)c1ccccc1C=C2`?
inhibition [1]: 39%; IC50 (P2X purinoceptor 4): 15.3 µM

What does the source list for `NC(=O)N1c2ccccc2C=Cc2cc(F)ccc21`?
inhibition [1]: 11%; IC50 (P2X purinoceptor 4): > 100 µM

Which results are given for `NC(=O)N1c2ccccc2C=Cc2cc(O)ccc21`?
inhibition [3]: 82%; IC50 (P2X purinoceptor 4): 146 µM

What does the source list for `COC(=O)N1c2ccccc2C=Cc2ccccc21`?
inhibition [1]: 51%; IC50 (P2X purinoceptor 4): 100 µM

Which results are given for `O=C(Nc1ccccc1)N1c2ccccc2C=Cc2ccccc21`?
inhibition [1]: 49%; IC50 (P2X purinoceptor 4): 100 µM

With `O=C(N(CCO)CCO)N1c2ccccc2C=Cc2ccccc21` as the compound, how does the inhibition [1] read?
The inhibition was 2%.

What about the IC50 (P2X purinoceptor 4) of the same compound?
The IC50 was greater than 100 µM.

Which inhibition [1] does the source give for `CN1CCC(NC(=O)N2c3ccccc3C=Cc3ccccc32)CC1` here?
Its inhibition is 56%.

And the IC50 (P2X purinoceptor 4)?
The IC50 was no less than 100 µM.

`CC(=O)N1c2ccccc2C=Cc2ccccc21` was tested. Which inhibition [1] did it give?
Its inhibition is 39%.

And the IC50 (P2X purinoceptor 4)?
Its IC50 is greater than 100 µM.

Which results are given for `NC(=O)N1c2ccccc2C=Cc2ccccc21` [CARBAMAZEPINE]?
inhibition [1]: 35%; IC50 (P2X purinoceptor 4): > 100 µM

With `O=C(NCCc1ccccc1)N1c2ccccc2C=Cc2ccccc21` as the compound, how does the inhibition [1] read?
The inhibition was 107%.

What about the IC50 (P2X purinoceptor 4) of the same compound?
Its IC50 is 36.2 µM.

For `NC(=O)N1c2ccccc2C=Cc2ccc(O)cc21`, which inhibition [3] is on record?
Its inhibition is 99%.

What about the IC50 (P2X purinoceptor 4) of the same compound?
The IC50 was 72.8 µM.

With `NC(=O)N1c2ccccc2C=Cc2c1ccc1ccccc21` as the compound, how does the inhibition [1] read?
Its inhibition is 91%.

What about the IC50 (P2X purinoceptor 4) of the same compound?
The IC50 was 51.4 µM.

How did the inhibition [1] turn out when `COc1ccc2c(c1)N(C(N)=O)c1ccccc1C=C2` was run?
Its inhibition is 30%.

And the IC50 (P2X purinoceptor 4)?
Its IC50 is greater than 100 µM.

How did the inhibition [4] turn out when `O=C(NC1CCC(O)CC1)N1c2ccccc2C=Cc2ccccc21` (stereo not given) was run?
Its inhibition is 0%.

And the IC50 (P2X purinoceptor 4)?
Its IC50 is greater than 20 µM.

For `CC(=O)O[C@H]1Cc2ccccc2N(C(N)=O)c2ccccc21` [ESLICARBAZEPINE ACETATE], which inhibition [4] is on record?
Its inhibition is 25%.

And the IC50 (P2X purinoceptor 4)?
The IC50 was greater than 20 µM.

For `NC(=O)N1c2ccccc2CC(=O)c2ccccc21` [OXCARBAZEPINE], which inhibition [2] is on record?
Its inhibition is 10%.

What about the IC50 (P2X purinoceptor 4) of the same compound?
The IC50 was greater than 10 µM.

How did the IC50 (P2X purinoceptor 4) turn out when `CCN(CC)C(=O)N1c2ccccc2C=Cc2cccc(C(=O)N(C(C)C)C(C)C)c21` was run?
The IC50 was 52.5 µM.
